Measurements as given in ChEMBL document CHEMBL4689842, “EUbOPEN Chemogenomics Library wave 1” (2021).
Values joined by “and” are separate entries in the source; they are usually repeats but may differ in a detail not shown here. Identical values can stand only once.

How the values were obtained:
Type in all cases: toxicity, cell-based
Fibroblast [1] = experiment: Multiplex assay against human fibroblast
How it was run: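 Live cells were stained at seeding with Hoechst33342, BioTracker Green Microtubule Cytoskeleton Dye, MitoTracker Red and Annexin V Alexa Fluor 680, then imaged on a CQ1 microscope at 37°C and 5% CO2 after compound addition. CellPathfinder machine-learning gating split cells into Hoechst high-intensity objects or normal cells. Normal cells were split into healthy, pyknosed or fragmented nuclei, and pyknosed cells into mitotic or apoptotic. Tubulin, mitochondrial-mass and membrane-permeability phenotypes are per cents of healthy-nucleus cells.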

HEK-293T = experiment: Incucyte cell viability with HEK293T; settings: human, 10 µM, compound concentration 10 uM; further: filed as whole numbers so only -1 and 0 and 1 occur
Fibroblast [2] = experiment: Incucyte cell viability with human fibroblast; settings: 10 µM, compound concentration 10 uM; further: filed as whole numbers so only -1 and 0 and 1 occur
U2OS = experiment: Incucyte cell viability with U2OS; settings: human, 10 µM, compound concentration 10 uM; further: filed as whole numbers so only -1 and 0 and 1 occur
[3] = 12 h, 1 µM, compound concentration 1 uM, replicate 1
[4] = 12 h, 1 µM, compound concentration 1 uM, replicate 2
[5] = 12 h, 10 µM, compound concentration 10 uM, replicate 1
[6] = 12 h, 10 µM, compound concentration 10 uM, replicate 2
[7] = 24 h, 1 µM, compound concentration 1 uM, replicate 1
[8] = 24 h, 1 µM, compound concentration 1 uM, replicate 2
[9] = 24 h, 10 µM, compound concentration 10 uM, replicate 1
[10] = 24 h, 10 µM, compound concentration 10 uM, replicate 2
[11] = 48 h, 10 µM, compound concentration 10 uM, replicate 1
[12] = 48 h, 10 µM, compound concentration 10 uM, replicate 2
[13] = 6 h, replicate number 1, timepoint 6 hours
[14] = 12 h, replicate number 1, timepoint 12 hours
[15] = 18 h, replicate number 1, timepoint 18 hours
[16] = 24 h, replicate number 1, timepoint 24 hours
[17] = 0 h, replicate number 2, timepoint 0 hours

## c1ccc(-c2oc3ncnc(NC[C@@H]4CCCO4)c3c2-c2ccccc2)cc1
Fibroblast [1]; [3]
  Population Apoptotic (%): 77% and 68%
  Population Fragmented Nuclei (%): 30% and 24%
  Population Healthy Nuclei (%): 49% and 53%
  Population Hoechst High Intensity Objects (%): 11% and 13%
  Population Membrane Permeable-Phenotype (%): 22% and 42%
  Population Mitochondria Different-Phenotype (%): 7% and 16%
  Population Mitotic Cells (%): 22% and 31%
  Population Normal (%): 88% and 86%
  Population Pyknosed Nuclei (%): 20% and 21%
  Total Cell Count: 123 and 267
Fibroblast [1]; [4]
  Population Apoptotic (%): 50% and 25%
  Population Fragmented Nuclei (%): 35% and 48%
  Population Healthy Nuclei (%): 40% and 37%
  Population Hoechst High Intensity Objects (%): 35% and 44%
  Population Membrane Permeable-Phenotype (%): 29% and 27%
  Population Mitochondria Different-Phenotype (%): 11% and 18%
  Population Mitotic Cells (%): 50% and 75%
  Population Normal (%): 64% and 55%
  Population Pyknosed Nuclei (%): 23% and 13%
  Population Tubulin-Different-Phenotype (%): 47% and 100%
  Total Cell Count: 65 and 52
Fibroblast [1]; [5]
  Population Apoptotic (%): 53%
  Population Fragmented Nuclei (%): 20%
  Population Healthy Nuclei (%): 41%
  Population Hoechst High Intensity Objects (%): 20%
  Population Membrane Permeable-Phenotype (%): 21%
  Population Mitochondria Different-Phenotype (%): 42%
  Population Mitotic Cells (%): 46%
  Population Normal (%): 79%
  Population Pyknosed Nuclei (%): 37%
  Population Tubulin-Different-Phenotype (%): 84%
  Total Cell Count: 99
Fibroblast [1]; [6]
  Population Apoptotic (%): 87%
  Population Fragmented Nuclei (%): 14%
  Population Healthy Nuclei (%): 71%
  Population Hoechst High Intensity Objects (%): 6%
  Population Membrane Permeable-Phenotype (%): 34%
  Population Mitochondria Different-Phenotype (%): 56%
  Population Mitotic Cells (%): 12%
  Population Normal (%): 93%
  Population Pyknosed Nuclei (%): 14%
  Population Tubulin-Different-Phenotype (%): 95%
  Total Cell Count: 61
Fibroblast [1]; [7]
  Population Apoptotic (%): 65% and 78%
  Population Fragmented Nuclei (%): 19% and 29%
  Population Healthy Nuclei (%): 59% and 57%
  Population Hoechst High Intensity Objects (%): 18% and 12%
  Population Membrane Permeable-Phenotype (%): 17% and 16%
  Population Mitotic Cells (%): 34% and 21%
  Population Normal (%): 81% and 87%
  Population Pyknosed Nuclei (%): 21% and 13%
  Total Cell Count: 254 and 121
Fibroblast [1]; [8]
  Population Apoptotic (%): 70% and 83%
  Population Fragmented Nuclei (%): 43% and 66%
  Population Healthy Nuclei (%): 34% and 17%
  Population Hoechst High Intensity Objects (%): 33% and 36%
  Population Membrane Permeable-Phenotype (%): 13% and 28%
  Population Mitotic Cells (%): 30% and 16%
  Population Normal (%): 66% and 63%
  Population Pyknosed Nuclei (%): 22% and 15%
  Population Tubulin-Different-Phenotype (%): 66% and 100%
  Total Cell Count: 66 and 61
Fibroblast [1]; [9]
  Population Apoptotic (%): 76%
  Population Fragmented Nuclei (%): 43%
  Population Healthy Nuclei (%): 39%
  Population Hoechst High Intensity Objects (%): 25%
  Population Membrane Permeable-Phenotype (%): 13%
  Population Mitochondria Different-Phenotype (%): 51%
  Population Mitotic Cells (%): 23%
  Population Normal (%): 74%
  Population Pyknosed Nuclei (%): 17%
  Population Tubulin-Different-Phenotype (%): 82%
  Total Cell Count: 99
Fibroblast [1]; [10]
  Population Apoptotic (%): 100%
  Population Fragmented Nuclei (%): 14%
  Population Healthy Nuclei (%): 68%
  Population Hoechst High Intensity Objects (%): 10%
  Population Membrane Permeable-Phenotype (%): 21%
  Population Mitochondria Different-Phenotype (%): 56%
  Population Mitotic Cells (%): 0%
  Population Normal (%): 90%
  Population Pyknosed Nuclei (%): 16%
  Population Tubulin-Different-Phenotype (%): 81%
  Total Cell Count: 60
Fibroblast [1]; [11]
  Population Apoptotic (%): 60%
  Population Fragmented Nuclei (%): 36%
  Population Healthy Nuclei (%): 51%
  Population Hoechst High Intensity Objects (%): 14%
  Population Membrane Permeable-Phenotype (%): 13%
  Population Mitochondria Different-Phenotype (%): 55%
  Population Mitotic Cells (%): 40%
  Population Normal (%): 85%
  Population Pyknosed Nuclei (%): 11%
  Population Tubulin-Different-Phenotype (%): 95%
  Total Cell Count: 98
Fibroblast [1]; [12]
  Population Apoptotic (%): 0%
  Population Fragmented Nuclei (%): 40%
  Population Healthy Nuclei (%): 59%
  Population Hoechst High Intensity Objects (%): 10%
  Population Membrane Permeable-Phenotype (%): 16%
  Population Mitochondria Different-Phenotype (%): 42%
  Population Mitotic Cells (%): 0%
  Population Normal (%): 89%
  Population Pyknosed Nuclei (%): 0%
  Population Tubulin-Different-Phenotype (%): 96%
  Total Cell Count: 105
HEK-293T; [13]
  Growth Rate: 0
HEK-293T; [14]
  Growth Rate: 0
HEK-293T; [15]
  Growth Rate: 0
HEK-293T; [16]
  Growth Rate: 0
Fibroblast [2]; [17]
  Growth Rate: 1
Fibroblast [2]; [13]
  Growth Rate: 0
Fibroblast [2]; [14]
  Growth Rate: 0
Fibroblast [2]; [15]
  Growth Rate: 0
Fibroblast [2]; [16]
  Growth Rate: 0
U2OS; 0 h, replicate number 1, timepoint 0 hours
  Growth Rate: 1
U2OS; [17]
  Growth Rate: 0
U2OS; [13]
  Growth Rate: 1
U2OS; [14]
  Growth Rate: 0
U2OS; 12 h, replicate number 2, timepoint 12 hours
  Growth Rate: 1
U2OS; [15]
  Growth Rate: 0
U2OS; [16]
  Growth Rate: 0
U2OS; 24 h, replicate number 2, timepoint 24 hours
  Growth Rate: 1
